Sampled rows, rich in hits. Any-hit rate of the full collection: about 3.7%.
Mdm2-MdmX inh: inhibitors of human Mdm2-MdmX association, primary screen, cell-based, luminescence, split luciferase, SaOS-2, uHTS | SaOS-2 split-luciferase Mdm2/MdmX complementation | inhibition, % at 8 µM | 3% of 330,000 active | AID 485346, 2010;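 active = inhibition of at least 50% at 8 µM in the primary screen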
Beta2AR agonist: beta2AR agonists driving receptor internalization, primary screen, cell-based, FAP fluorogen, flow cytometry; Beta-2 adrenergic receptor (Homo sapiens), P07550; Am2.2-beta2AR cells; response, % (test concentration not listed); 0.43% of 340,000 active;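 active = response above a set limit, near 3 SD of response in nonfluorescent compounds, cut at about 42% in these data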
Target sequence (P07550 whole entry, looked up): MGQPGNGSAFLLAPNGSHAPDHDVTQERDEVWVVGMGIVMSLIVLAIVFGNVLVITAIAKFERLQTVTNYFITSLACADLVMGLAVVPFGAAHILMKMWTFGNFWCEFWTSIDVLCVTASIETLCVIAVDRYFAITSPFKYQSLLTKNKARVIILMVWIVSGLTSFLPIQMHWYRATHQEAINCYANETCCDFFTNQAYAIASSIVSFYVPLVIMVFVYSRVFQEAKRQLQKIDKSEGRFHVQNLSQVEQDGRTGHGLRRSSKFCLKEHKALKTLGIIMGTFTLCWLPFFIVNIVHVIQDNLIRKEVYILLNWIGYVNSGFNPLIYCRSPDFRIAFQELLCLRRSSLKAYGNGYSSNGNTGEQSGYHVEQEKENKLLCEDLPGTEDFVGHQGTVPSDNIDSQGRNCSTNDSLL
MDM2 E3 inh: MDM2-luciferase reporter signal enhancers, primary screen, MDM2 E3 ligase inhibitor project, cell-based, luminescence, 1536-well; E3 ubiquitin-protein ligase Mdm2 (Homo sapiens), Q00987; 0.11% of 210,000 active; signal enhancement, % at 5 µM; cell-based MDM2 ubiquitination luciferase reporter, 2 h; 0 = plate control, 100 = twice control, blank-subtracted;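 active = signal enhancement of 30% or more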;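 also: luminescence tracks abundance of the self-degrading MDM2-luciferase fusion protein; higher signal means inhibition of MDM2 E3 ligase activity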
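system = mammalian cells stably expressing self-ubiquitinating, self-degrading MDM2 E3–luciferase fusion | quantity = 2000 cells per well seeded | incubation = 4 h cell settling then 2 h compound exposure, 37 °C | signal = SteadyLite luminescence, 15 min reagent step | benchmarks = plate control and blank wells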
Dynein transport: inhibitors of GR-EGFP nuclear translocation, primary screen, dynein cargo transport inhibitor project, imaging, high-content, 3617.4 mouse cells; z-score, hits read low; 0.47% of 220,000 active; test concentration mostly 20 µM; stimulated with dexamethasone, 1 µM; hits give low values;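 active = plate z-score of nuclear minus cytoplasmic receptor signal below a set negative limit, without overly bright fluorescence or cell loss, cut at about -3.5 in these data, passing the limit was not always enough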;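 also: z-score of nuclear minus cytoplasmic ring GR-EGFP intensity difference per well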
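Also added – dexamethasone, 1.0 µM final · Buffer or medium – tet-free, stripped-serum medium · Schedule – induction 48 h, compound 1 h, agonist 30 min · Detection – formaldehyde fixation, Hoechst nuclear stain, 10x automated fluorescence imaging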
XBP1 UPR activ: activators of adaptive XBP1 UPR arm, primary screen, cell-based, CHO-XBP1 luciferase reporter, luminescence, uHTS; 0.33% of 330,000 active; activation, % at 20 µM; AID 463104, 2010; IRE1-XBP1 UPR activation; percent of tunicamycin response, DMSO as zero;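 active = versus positive control, 20 µM dose yields 30% or more activation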;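 also: 100% = tunicamycin at 10 µg/mL and 0% = DMSO only wells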
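Material: IRE1-XBP1 luciferase reporter CHO line / Quantity: one thousand reporter cells per well / Buffer or medium: F12 with 10% serum / Compound: 20 µM single concentration, DMSO 1% / Times: 6 h treatment, 37 °C / Detection: Steady-Glo luciferase glow luminescence, 10 min after reagent addition / Benchmarks: tunicamycin high, DMSO low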
CHOP UPR activ: activators of apoptotic CHOP UPR arm, primary screen, cell-based, CHO-CHOP luciferase reporter, luminescence, uHTS. UPR activation; percent of tunicamycin response over DMSO baseline. 0.34% of 330,000 active. activation, % at 10 µM;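 active = at 10 µM dose, activation of 40% or more, normalized to positive control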;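 also: 100% = tunicamycin at 10 µg/mL and 0% = DMSO alone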
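Assay system: CHO-CHOP cells, stable luciferase reporter of PERK-eIF2a-CHOP signalling / Buffer or medium: F12 plus 10% serum / Compound dosing: one dose, 10 µM in 0.5% DMSO / Times: 6 h compound treatment, 37 °C / Technique: luciferase luminescence / Read-out: % reporter activation, DMSO baseline versus tunicamycin full activation / Benchmarks: tunicamycin and DMSO controls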
Mdm2 MdmX conf: Mdm2-MdmX complex disruptors, retested hits, confirmation, luminescence, single concentration; shares compounds with Mdm2-MdmX inh; Mdm2-MdmX binding, luminescent assay; inhibition, % at 8 µM; 55% of 10,000 active; AID 489028, 2010; in the data active = inhibition above about 40%
Full FLuc ctr: full-length luciferase signal inhibition, confirmation, counter-screen for Mdm2/MdmX interaction inhibitor project, cell-based, single concentration, SaOS-2 | shares compounds with Mdm2-MdmX inh | SaOS-2 full-length luciferase counterscreen, luminescence | inhibition, % at 8 µM | 77% of 6,200 active | AID 504607, 2011;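 active = mean inhibition at 8 µM reaching about 37%, which flags the compound as non-specific, limit read from the data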;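 also: p53-null SaOS-2 cells with luciferase driven by a doxycycline-inducible promoter; compound on cells about two nights before reading with doxycycline added after day one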
Starred values were filed as active, the others as inactive; / = not tested or not shown.

SMILES	Mdm2-MdmX inh	Beta2AR agonist	MDM2 E3 inh	Dynein transport	XBP1 UPR activ	CHOP UPR activ	Mdm2 MdmX conf	Full FLuc ctr
O=[N+]([O-])c1cc(S(=O)(=O)C(F)(F)F)ccc1NCC1CCCO1 (centres undefined)	-3.2	-3.7	/	/	5.9	1.9	/	/
Cc1cc(Nc2ccc([N+](=O)[O-])cc2)c2ccccc2n1	92.7*	-0.6	/	/	0.5	0.4	70.0*	55.5*
N=c1ccn(CC(=O)c2ccc(-c3ccccc3)cc2)cc1	66.0*	-6.8	-1.9	2.8	-0.2	-1.2	69.3*	41.3*
Cc1cc(C(=O)CSc2nnc(Nc3ccccc3F)s2)c(C)n1CC1CCCO1 (centres undefined)	/	-3.8	-9.1	1.53	/	/	/	/
CCOC(=O)C1Nc2ccc(C(F)(F)F)cc2C2c3ccccc3CC12 (centres undefined)	97.0*	-3.5	/	/	-8.3	-7.4	70.2*	43.2*
COc1ccccc1C(=O)Nc1nc2ccccc2s1	93.2*	2.1	/	/	-12.8	-11.8	90.0*	31.7
O=c1oc(-c2ccccc2Br)nc2ccccc12	64.7*	2.1	/	/	14.9	5.2	50.1*	47.2*
CCN1CCN(CCCNC(=O)c2ccc3c(Cl)c4c(nc3c2)CCCC4)CC1	73.2*	8.7	/	/	-0.7	-0.4	46.4*	43.5*
Cc1ccc(C(C)C)c(OCCNCCc2ccccc2)c1	51.5*	25.6	/	/	-0.2	1.2	26.3	/
FC(F)Sc1ccc(NC(=S)NC(c2ccccc2)c2ccccc2)cc1	100.3*	2.8	-0.9	-1.25	8.0	7.1	74.2*	38.1*
CC1(C)Cc2c(sc(NC(=O)c3ccc(S(=O)(=O)N4CCCCCC4)cc3)c2C(N)=O)C(C)(C)N1	84.7*	35.6	/	/	-3.8	6.4	17.2	/
CC(C)(C)C(=O)NCc1ccc(C(=O)CSc2nnc(-c3ccncc3)n2C2CC2)s1	12.0	1.6	/	/	-1.6	2.9	/	/
NC(=O)c1ccccc1NC(=O)c1ccccc1Cl	15.2	7.8	/	-0.621	-0.1	1.0	/	/
COc1ccc(NC(=O)/C=C/c2cc(Br)ccc2OC)cc1	-12.6	15.0	2.4	0.547	1.5	-0.8	/	/
COc1ccccc1OCC(=O)Nc1nc2c(s1)CCCC2	50.7*	-3.1	/	/	-2.6	0.3	58.5*	83.0*
Cc1ccc2nc(NCC(=O)O)nc(-c3ccccc3)c2c1	11.0	-2.7	-14.7	-0.393	8.8	0.6	/	/
Cc1csc(NC(=O)CCCC(=O)c2ccccc2)n1	20.8	7.9	/	/	-2.2	1.9	/	/
C=CCNc1c2c(nc3nnnn13)CCCC2	-10.8	-6.4	-30.2	1.17	3.1	0.1	/	/
O=C(CN1c2ccccc2Sc2ccccc21)NNC(=O)Nc1ccc(Cl)cc1	54.1*	-5.3	-4.4	-1.06	-0.4	2.4	35.7	53.7*
CC(=O)Nc1ccc(S(=O)(=O)Nc2cccc(-n3c(C)nc4ccccc4c3=O)c2)cc1	-5.9	0.0	/	/	-1.9	0.0	/	/
CCc1ccc(/C=N/NC(=O)c2cc(-c3cccc([N+](=O)[O-])c3)n[nH]2)cc1	62.3*	12.0	-5.5	1.02	-2.3	-1.9	61.6*	70.5*
COc1ccc(-c2cc(C(F)F)n3ncc(C(=O)N4CCc5ccccc54)c3n2)cc1	66.6*	0.1	1.9	-0.372	21.9	0.1	55.7*	72.5*
O=C(NCCOc1ccccc1)c1cncc(Br)c1	-18.6	1.4	-9.3	-0.893	4.3	4.0	/	/
COc1cc(/C=C2\C(=O)ON=C2c2ccccc2)cc(Cl)c1O	15.8	-91.8	3.7	-0.862	-3.0	20.4	/	/
COc1ccc(Nc2oc(COc3ccccc3OC)nc2C#N)cc1	68.5*	0.3	-11.4	1.27	-1.7	2.6	63.8*	71.7*
SMILES	Mdm2-MdmX inh	Beta2AR agonist	MDM2 E3 inh	Dynein transport	XBP1 UPR activ	CHOP UPR activ	Mdm2 MdmX conf	Full FLuc ctr
COC(=O)c1cc(OC(=O)CCc2ccc(OC)c(OC)c2)cc(C(=O)OC)c1	6.2	2.5	/	/	-3.2	-0.4	/	/
C[C@]12CCC(=O)CC1=CCC1C3CC=C(C#N)[C@@]3(C)CC[C@@]12O (some centres undefined)	16.4	-145.6	/	/	4.3	0.0	/	/
c1cc2c3c(cccc3c1)NC1(CCC3(CC1)Nc1cccc4cccc(c14)N3)N2	72.2*	16.3	-5.4	-1.39	5.0	11.4	20.6	/
CC(C)C(NC(=O)c1ccc(C(C)(C)C)cc1)C(=O)Nc1ccc(N2CCOCC2)cc1 (centres undefined)	14.9	-8.6	/	/	5.0	0.0	/	/
CCOC(=O)N1CCN(S(=O)(=O)c2ccc(C(=O)Nc3sc4c(c3C(N)=O)CCN(CC)C4)cc2)CC1	79.4*	8.9	/	/	-0.5	-2.7	8.1	/
Cc1ccc(C(=O)N2CCN(c3cccc(C)c3C)CC2)cc1S(=O)(=O)N1CCOCC1	-3.9	9.4	/	/	-5.1	0.2	/	/
COc1ccc(C(=O)N/C(=C\c2cn(S(=O)(=O)N(C)C)c3ccccc23)C(=O)NC(C)C)cc1	-0.9	-1.5	-13.2	0.809	-0.4	1.3	/	/
COc1ccc(C(=O)OCC(=O)Nc2ccc([N+](=O)[O-])cc2OC)c(O)c1	83.9*	12.8	-7.3	0.531	7.0	18.3	8.3	/
CCOCCCn1c(=N)c(C(N)=S)cc2c(=O)n3cccc(C)c3nc21	19.5	-4.9	-3.3	0.302	4.8	0.8	/	/
CNS(=O)(=O)c1cn(CC(=O)N(C)Cc2ccccc2)cc1S(=O)(=O)NC	31.8	-2.4	/	/	13.8	-0.2	/	/
CCOC(=O)C(CN1CCCC1)c1ccccc1 (centres undefined)	-2.9	-11.2	/	/	0.9	-2.4	/	/
CCOC(=O)N1CCN(C(=O)c2c[nH]c3ccc(S(=O)(=O)N(C)c4ccc(OCC)cc4)cc3c2=O)CC1	23.6	-1.6	/	/	-2.6	-0.5	/	/
CCN1CCN(CCNC(=O)c2ccc(/C=C3/Sc4ccccc4N(Cc4cccc(Cl)c4)C3=O)cc2)CC1	96.5*	38.2	-26.9	2.39	15.4	2.3	81.2*	57.8*
Cc1nc2c(sc(=S)n2Cc2ccco2)c(=O)n1CC(=O)Nc1ccc(F)cc1	52.3*	-0.1	/	/	-5.2	4.1	20.9	/

Screening data: PubChem BioAssay, several laboratories
